# Source: ChEMBL document CHEMBL1156715, “Synthesis of new 3-pyridinecarboxylates of potential vasodilation properties” (Eur J Med Chem, 2008)
# System: Aorta
# Test: Vasodilation activity in Wistar rat thoracic aorta assessed as reduction of norepinephrine hydrochloride-induced contracture after 2 hrs
# Type: functional, tissue-based
# Summary of the method: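 Endothelium-denuded aortic preparations (functional endothelium removed, confirmed by <10% acetylcholine relaxation of pre-contracted aorta) equilibrated 2 h under 2 g resting tension. Contraction to norepinephrine hydrochloride (3 × 10^-7 to 3 × 10^-3 M) recorded isometrically before and after increasing test concentrations. DMSO stock 50 mg/ml; DMSO-only controls. IC50 = concentration giving 50% reduction of maximal norepinephrine contracture.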
row,SMILES,IC50 [µM]
1,CCOC(=O)c1c(-c2ccc(F)cc2)cc(-c2ccccc2)nc1N1CCOCC1,146
2,CCOC(=O)c1c(-c2ccc(C)cc2)cc(-c2ccccc2)nc1N,327
3,CCOC(=O)c1c(-c2ccc(F)cc2)cc(-c2ccccc2)nc1Nc1ccc(OC)cc1,254
4,CCOC(=O)c1c(-c2ccc(C)cc2)cc(-c2ccccc2)nc1Nc1ccc(Cl)cc1,266
5,CCOC(=O)c1c(-c2ccc(C)cc2)cc(-c2ccccc2)nc1N1CCCCC1,175
6,CCOC(=O)c1c(-c2ccc(F)cc2)cc(-c2ccccc2)nc1N1CCCCC1,346

# More lines, in order of falling IC50, values ahead:
row,IC50 [µM],SMILES
1,715,CCOC(=O)c1c(-c2ccc(F)cc2)cc(-c2ccccc2)nc1Nc1ccc(Cl)cc1
2,367,CCOC(=O)c1c(-c2ccc(F)cc2)cc(-c2ccccc2)nc1Nc1ccccc1
3,340,CCOC(=O)c1c(-c2ccc(C)cc2)cc(-c2ccccc2)nc1N1CCOCC1
4,335,CCOC(=O)c1c(-c2ccc(F)cc2)cc(-c2ccccc2)nc1N
5,233,CCOC(=O)c1c(-c2ccc(C)cc2)cc(-c2ccccc2)nc1Nc1ccc(OC)cc1
6,229,CCOC(=O)c1c(-c2ccc(C)cc2)cc(-c2ccccc2)nc1N1CCN(c2nc(-c3ccccc3)cc(-c3ccc(C)cc3)c2C(=O)OCC)CC1
